Laboratory results as given in ChEMBL document CHEMBL4732102, “Sustainable, three-component, one-pot procedure to obtain active anti-flavivirus agents” (Eur J Med Chem, 2021).
The source made the active and inactive calls. The calls are words filed in the database; no cut-off is given here.

Assays:
[1] = Selectivity index, ratio of CC50 for human Huh-7 cells to EC50 for Zika virus H/PF/2013 infected in human Huh-7 cells; format: toxicity, cell-based; conditions: read-out: Ratio CC50/EC50
[2] = Selectivity index, ratio of CC50 for human Huh-7 cells to EC50 for dengue virus 2 EDEN 3295 infected in human Huh-7 cells; format: toxicity, cell-based; conditions: read-out: Ratio CC50/EC50
[3] = Inhibition of Dengue virus 2 full length NS5 RNA-dependent RNA polymerase assessed as reduction in elongation activity incubated for 1 hr; parameters: species or system dengue virus type 2
How it was run: (§1)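 Elongation (primer-dependent) assay: 100 nM full-length DENV-2 NS5, 100 nM U30-3'UTR template and 3 µM Atto-ATP in 50 mM Tris-HCl pH 7.5, 10 mM KCl, 0.5 mM MnCl2, Triton and 10 µM cysteine. Run 1 h at 37 °C; stopped with alkaline phosphatase and AttoPhos fluorescence read at 422/566 nm. Single point at 30 µM; IC50 is average ± SE of one experiment in duplicate.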

dengue virus type 2 [4] = assay: Antiviral activity against dengue virus 2 EDEN 3295 infected in human Huh-7 cells assessed as reduction in virus replication incubated for 48 hrs by plaque reduction assay; format: functional, organism-based; conditions: EDEN 3295, Huh-7, 48 h
How it was run: (§2)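 Huh-7 cells (1 × 10^5 seeded) infected 1 h at 37 °C with ZIKV H/PF/2013 at MOI 0.5 or DENV-2 EDEN3295 at MOI 0.3. Dose–response treatment from 0.01 to 100 µM followed, 24 h for ZIKV and 48 h for DENV-2. Supernatant titre measured by BHK-21 plaque assay. EC50 taken from a sigmoidal fit of titre versus concentration; average ± SE of one experiment in duplicate.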

dengue virus type 2 [5] = assay: Inhibition of Dengue virus 2 full length NS5 RNA-dependent RNA polymerase assessed as reduction in elongation activity at 30 uM incubated for 1 hr relative to control; how it was run: as §1
[6] = (§3) Cytotoxicity against human Huh-7 cells assessed as reduction in cell viability incubated for 48 hrs by celltiter glo luminescent assay; format: cell-based; conditions: Huh-7 cells
How it was run: (§4)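 Huh-7 cells (2 × 10^4 seeded, DMEM with 10% FBS) exposed to compound for 48 h at 37 °C. Viability read by CellTiter-Glo luminescence as percent of untreated control. CC50 derived from the viability curve.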

Zika virus [7] = assay: Antiviral activity against Zika virus H/PF/2013 infected in human Huh-7 cells assessed as reduction in virus replication at 10 uM incubated for 24 hrs by plaque reduction assay relative to control; format: functional; parameters: scale not given: the % may be the effect or the level left
How it was run: (§5)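 Huh-7 cells (1 × 10^5 seeded) infected 1 h at 37 °C with DENV-2 EDEN3295 (MOI 0.3) or ZIKV H/PF/2013 (MOI 0.5). Infected cells then treated at a single 10 µM concentration, 24 h for ZIKV and 48 h for DENV-2. Clarified supernatant titred by BHK-21 plaque assay. Viral titre reduction expressed as percent inhibition.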

dengue virus type 2 [8] = assay: Inhibition of Dengue virus 2 full length NS5 RNA-dependent RNA polymerase assessed as reduction in de novo initiation activity at 30 uM incubated for 1 hr relative to control
How it was run: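 De novo initiation assay: 100 nM full-length DENV-2 NS5 with 100 nM in vitro transcribed DENV-2 5'UTR-3'UTR RNA, 20 µM each of ATP, GTP and UTP, and 5 µM Atto-CTP. Buffer Tris-HCl pH 7.5 with KCl, 1 mM MgCl2, 0.3 mM MnCl2, Triton X-100 and 10 µM cysteine. Compound at 30 µM; 1 h at 37 °C. Read-out by alkaline phosphatase-released AttoPhos fluorescence (422/566 nm).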

Zika virus [9] = assay: Antiviral activity against Zika virus H/PF/2013 infected in human Huh-7 cells assessed as reduction in virus replication incubated for 24 hrs by plaque reduction assay; format: functional, organism-based; conditions: H/PF/2013, Huh-7, 24 h; how it was run: as §2
Huh-7 = assay: as §3; format: cell-based; conditions: huh-7, 48 h; how it was run: as §4
dengue virus type 2 [10] = assay: Antiviral activity against dengue virus 2 EDEN 3295 infected in human Huh-7 cells assessed as reduction in virus replication at 10 uM incubated for 48 hrs by plaque reduction assay relative to control; format: functional; parameters: scale not given: the % may be the effect or the level left; how it was run: as §5

Compound | IC50 ([3]; read-out: IC50) [µM] | EC50 (dengue virus type 2 [4]) [µM] | inhibition (dengue virus type 2 [5]) [%] | inhibition (dengue virus type 2 [8]) | IC50 [3] | EC50 (Zika virus [9]) [µM] | selectivity ratio [1] | selectivity ratio [2] | CC50 at 48 h [6] [µM] | Activity (Zika virus [7]) [%] | CC50 (Huh-7) | Activity (dengue virus type 2 [10]) [%]
C#C[C@@]1(O)[C@H](O)[C@@H](CO)O[C@H]1n1ccc2c(N)ncnc21 |  |  |  |  |  |  | > 100 | 100 |  |  |  | 
O=C(c1cc(-c2ccccc2)c(=O)n2c1sc1ccc(OC3CCCCC3)cc12)N1CCCC(O)C1 (racemic) |  | 1.3 | 36.9 | inactive | Not Active | 11.1 | 2 | 17 | 22.2 |  |  | 
O=C(O)CC(NC(=O)c1cc(-c2ccccc2)c(=O)n2c1sc1ccc(OC3CCCCC3)cc12)c1ccccc1 (racemic) | 10.4 | 1.2 | 96.2 | 79.3% |  | 5 | 20 | 83 | 100 |  |  | 
O=C(O)C1CCN(C(=O)c2cc(-c3ccccc3)c(=O)n3c2sc2ccc(OC4CCCCC4)cc23)C1 (racemic) |  | 6.4 | 64.6 | 11% | Not Active | 8.2 | > 12.2 | > 15.6 | > 100 |  |  | 
CC(C)C(CC(=O)O)NC(=O)c1cc(-c2ccccc2)c(=O)n2c1sc1ccc(OC3CCCCC3)cc12 (racemic) | 22.1 | 8.4 | 92.8 | 75% |  |  |  | 12 | 100 | 47.4 |  | 
O=C(O)C1CCCN(C(=O)c2cc(-c3ccccc3)c(=O)n3c2sc2ccc(OC4CCCCC4)cc23)C1 (racemic) |  |  | 64.9 | inactive | Not Active |  |  |  |  | 26.3 | Not Active | 65.3

Continued, in another order:

IC50 ([3]; read-out: IC50) [µM] | EC50 (dengue virus type 2 [4]) [µM] | inhibition (dengue virus type 2 [5]) [%] | inhibition (dengue virus type 2 [8]) | IC50 [3] | EC50 (Zika virus [9]) [µM] | Compound | selectivity ratio [1] | selectivity ratio [2] | CC50 at 48 h [6] [µM] | Activity (Zika virus [7]) [%] | CC50 (Huh-7) | Activity (dengue virus type 2 [10]) [%]
17.8 | 7.5 | 96.7 | 68.1% |  |  | O=C(NCC1(C(=O)O)CC1)c1cc(-c2ccccc2)c(=O)n2c1sc1ccc(OC3CCCCC3)cc12 |  | 13.3 | 100 | 15.8 |  | 
 | 5.8 | 42.7 | inactive | Not Active | 7.3 | C[C@H](CO)NC(=O)c1cc(-c2ccccc2)c(=O)n2c1sc1ccc(OC3CCCCC3)cc12 | 2.4 | 3 | 17.9 |  |  | 
 | 0.9 | 37.2 | inactive | Not Active | 7.3 | NC(=O)CCNC(=O)c1cc(-c2ccccc2)c(=O)n2c1sc1ccc(OC3CCCCC3)cc12 | 7.1 | 58 | 52.3 |  |  | 
23.2 | 3.1 | 95.9 | 81.5% |  |  | CC(C)(CC(=O)O)NC(=O)c1cc(-c2ccccc2)c(=O)n2c1sc1ccc(OC3CCCCC3)cc12 |  | 32 | 100 | 10.6 |  | 
 | 1.1 | 42.5 | inactive | Not Active | 8.1 | C[C@@H](CO)NC(=O)c1cc(-c2ccccc2)c(=O)n2c1sc1ccc(OC3CCCCC3)cc12 | 2.6 | 20 | 21.7 |  |  | 
 |  | 69.3 | 22.7% | Not Active |  | CC(CC(=O)O)NC(=O)c1cc(-c2ccccc2)c(=O)n2c1sc1ccc(OC3CCCCC3)cc12 (racemic) |  |  |  | 29 | Not Active | 68.1
